Experimental data taken from article PMC11238050 (Research and Practice in Thrombosis and Haemostasis, 2024).
Where two headings read alike, the source gives them in different places.

Experiments:
[1] = test system: Human gel-filtered platelet; experiment: Thrombin-induced platelet aggregation assay; assay type: cell-based; conditions: […] SAB, 0.02 U/mL thrombin
Method in brief: (§1)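 Human platelets in PRP or PIPES buffer, adjusted to 3.0 × 10^8/mL and preincubated 10 min at 37 °C with test compound in PBS (pH 7.4; 0.1–0.3 mM) or PBS alone. Agonists were bovine thrombin 0.02 U/mL, collagen 5 μg/mL or ADP 20 μM. Light-transmission aggregometry was run at 37 °C with stirring at 1000 rpm and recorded for at least 8 min.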

human platelet = assay type: cell-based
[2] = test system: platelets (gel-filtered / PRP); experiment: Collagen- and ADP-induced platelet aggregation; assay type: cell-based, human
Method in brief: as §1

human blood clot = experiment: Whole blood clot formation assay; conditions: 0.3 mM SAB
Method in brief: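 Blood was diluted 3-fold and treated with test compound (0.3 mM final, in PBS) or blank PBS. It was recalcified with 1 mM CaCl2 plus 2 U/mL thrombin and incubated 90 min at 37 °C. Clots were removed from the serum, and dry weight was measured after 24 h at room temperature (20 °C).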

[3] = test system: human platelet-poor plasma coagulation; experiment: Prothrombin time and activated partial thromboplastin time measurement; conditions: 0.6 mM SAB, human cell-free plasma
Method in brief: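 Human platelet-poor plasma was tested in a steel-ball coagulometer. For PT, RecombiPlasTin 2G and its diluent stood 20 min at room temperature, were mixed 1:1 and warmed 5 min at 37 °C, then added to plasma (2:1 v/v). For aPTT, SynthASil was incubated 2 min at 37 °C, then 20 mM CaCl2 was added. Both end-points were time to solid gel.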

[4] = test system: cell-free human blood plasma coagulation; experiment: Clot turbidity assay; conditions: read-out: EC50, delay of cell-free human blood plasma coagulation; clot turbidity at 405 nm, 37 °C, 0.1 U/mL thrombin
human blood coagulation = experiment: Thromboelastography; conditions: 0.3 mM SAB
Method in brief: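 Thromboelastography used citrated (3.2%) whole blood from healthy human donors, treated with test compound (0.3 mM) or an equal volume of PBS. Samples were recalcified with 0.2 M CaCl2 stock and analysed on a TEG analyser.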

[5] = test system: thrombus formation in mouse cremaster arterioles; experiment: Laser-injury intravital microscopy thrombosis model; conditions: 0.010 mM final in vivo SAB concentration, jugular vein injection
Method in brief: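 Mice received fluorescently labelled anti-GPIb antibody (1 µg/g) through a jugular vein cannula before injury. Test compound was injected via the jugular cannula to a 0.010 mM final in vivo level, calculated from body weight (80 µL/g blood volume). Multiple cremaster arteriole injuries were made with a pulsed nitrogen dye laser. Thrombus formation was imaged by intravital microscopy and quantified as platelet MFI.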

[6] = test system: human platelet thrombus formation; experiment: Collagen-coated perfusion chamber analysis; assay type: cell-based; conditions: 0.32 mM SAB
Method in brief: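 Heparinised (5 U/mL) human whole blood was labelled with 1 μM DiOC6 for 20 min at 37 °C, then incubated with test compound or PBS for 10 min. It was perfused over a collagen-coated glass chamber for 3 min at 1800 or 300 s^−1. Platelet adhesion was recorded by fluorescence microscopy during perfusion, and thrombus mean fluorescence intensity was quantified.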

[7] = test system: carotid artery thrombosis; experiment: Ferric chloride carotid artery thrombosis model; assay type: in vivo, C57BL/6J mice; conditions: 15 mpk SAB via tail vein at 50% flow reduction, 10% ferric chloride
Method in brief: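 Isoflurane-anaesthetised C57BL/6J mice (>8 weeks, 20–35 g) had filter paper soaked in 10% FeCl3 applied to the carotid adventitia for 180 s. The vessel was rinsed with warm saline. Doppler flow probe recorded flow for 30 min. At 50% flow reduction, test compound (15 mpk, ~0.3 mM blood level) or saline was given via the tail vein. Flow recovery and occlusion time were recorded.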

thrombin [8] = molecular target: T1, thrombin (Homo sapiens, UniProt P00734); experiment: Intrinsic fluorescence spectrophotometry binding, thrombin; conditions: after 24 hours at room temperature
thrombin [9] = molecular target: T1, thrombin; experiment: Isothermal titration calorimetry, thrombin; assay type: binding; conditions: ITC, 20 °C, PBS pH 7.4
lysozyme [10] = experiment: Isothermal titration calorimetry, lysozyme control; assay type: binding; conditions: 20 μM lysozyme, 0.312 mM SAB titrant, 20 °C, PBS pH 7.4
Method in brief: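 ITC at 20 °C in PBS pH 7.4 was run with 20 μM lysozyme in the cell and test compound (0.312 mM) as titrant. Protocol: 60 s initial delay, 2 µL purge injection, then 34 injections of 8 µL every 300 s. The first point was discarded, and data were corrected for heat of dilution from titrant-into-buffer runs.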

lysozyme [11] = experiment: Intrinsic fluorescence spectrophotometry binding, lysozyme control; conditions: SAB titrated with lysozyme 0 to 95.6 μM, 20 °C
Method in brief: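 Intrinsic fluorescence of test compound (27.2 ± 0.4 μM) in PBS, 20 °C, titrated with lysozyme 0–95.6 μM; blank PBS titrated separately. Excitation 382 nm, emission peak ~498 nm, with inner-filter correction. Integrated emission was averaged, normalised and plotted against protein concentration, then fitted to a binding model for apparent Kd. Four trials.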

[12] = Stability of SAB in solution on storage and freeze-thaw; assay type: physicochemical; conditions: inhibitory function for platelet aggregation
[13] = flow cytometry, human platelets
[14] = flow cytometry, thrombin-stimulated human platelets

Substance: Salvianolic acid B [SAB]
- platelet aggregation [1]: completely abolished
- thrombin-induced platelet surface expression of Ricinus communis agglutinin-1 (RCA-1) (human platelet): significantly reduced
- thrombin-induced platelet surface expression of P-selectin (human platelet; [13]): significantly reduced
- thrombin-induced platelet surface expression of annexin-V (human platelet; [13]): significantly reduced
- binding of PAC-1 monoclonal antibody (αIIbβ3 integrin activation) (human platelet; [14]): significantly decreased
- binding of fibrinogen (αIIbβ3 integrin activation) (human platelet; [14]): significantly decreased
- ADP-induced platelet aggregation ([2]; PRP, 20 μM ADP): attenuated
- collagen-induced platelet aggregation ([2]; gel-filtered platelets, 5 μg/mL collagen): attenuated
- dry weight of the human blood clot (human blood clot): significantly reduced
- activated partial thromboplastin time (aPTT) [3]: prolonged
- prothrombin time (PT) [3]: prolonged
- EC50 [4]: 62 ± 70 µM
- initiation of human blood coagulation (R-time) in TEG (human blood coagulation): significantly prolonged
- reduction of thrombus formation in mouse cremaster vessels (platelet MFI) [5]: approximately 65% ± 5%
- human platelet thrombus formation, venous shear rate ([6]; 300 s^−1, collagen-coated chamber): significantly inhibited
- human platelet thrombus formation, arterial shear rate ([6]; 1800 s^−1, collagen-coated chamber): significantly inhibited
- carotid blood flow [7]: rescued
- vessel occlusion (time) [7]: prolonged
- decrease in the SAB-thrombin complex signal (thrombin [8]): less than 3%
- Hill coefficient nH (thrombin [9]): 1.1
- ΔH1 (thrombin [9]): 18 ± 1 kcal/mol
- ΔH2 (thrombin [9]): 180 ± 6 kcal/mol
- −TΔS1 (thrombin [9]): -27 ± 1 kcal/mol
- −TΔS2 (thrombin [9]): -185 ± 12 kcal/mol
- Kd (thrombin [9]; read-out: Kd1): 0.62 ± 0.08 µM
- Kd (thrombin [9]; read-out: dissociation constant Kd2 (weak binding site)): 37 ± 4 µM
- binding to lysozyme (ITC) (lysozyme [10]): no interaction
- binding to lysozyme (fluorescence) (lysozyme [11]): no direct interactions
- effect of prolonged storage in solution and repeated freeze-thaw cycles on SAB [12]: decreased SAB inhibitory function
